This is an account of results in ChEMBL document CHEMBL4359879, “Synthesis and evaluation of 2-carboxy indole derivatives as potent and selective anti-leukemic agents” (Eur J Med Chem, 2019).

What is called EC50 is the concentration needed to bring the measured effect to its halfway point. High values mean a less potent agent, low ones a more potent agent.

What all share (type): functional, cell-based
One experiment concerns RS4-11. As to the kind of experiment: Antiproliferative activity against human RS4:11 cells incubated for 48 hrs by MTT assay. Conditions: RS4-11, 48 h. In short, it runs like this: (§1)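 Cells grown in RPMI-1640 with 10% FBS, penicillin/streptomycin, 37 °C, 5% CO2. After 48 h of exposure to a dilution series, MTT was added (0.5 mg/ml final) for 4 h. Formazan was dissolved overnight in acidic SDS (10% SDS, 0.01 mol/L HCl) and absorbance read at 570 and 620 nm. Survival was expressed relative to controls, and EC50 was fitted from dose-response curves.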
(In general: Tetrazolium dyes change colour on reduction, which living cells bring about.)

The subject of a further experiment is CCRF-CEM. Description: Antiproliferative activity against human CEM cells incubated for 48 hrs by MTT assay. In short, it runs like this:
as §1

Experiment [1] relates to HL-60. As to the kind of experiment: Induction of differentiation in human HL60 cells assessed as increase in CD11b positive cells at 2 uM incubated for 48 hrs by 7-AAD staining-based flow cytometric analysis. In short, it runs like this: (§2)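 Vitamin D3 at 100 nM and ATRA at 2 μM served as positive controls. Stained with APC anti-CD11b and PE anti-CD14 for 30 min at 4 °C, then 7-AAD.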
(In general: In flow cytometry, cells or beads pass a laser one at a time.)

Experiment [2] concerns HL-60. As to the kind of experiment: Induction of differentiation in human HL60 cells assessed as increase in CD14 positive cells at 100 nM incubated for 48 hrs by 7-AAD staining-based flow cytometric analysis. In outline:
as §2

Active and inactive are the calls of the source. No cut-off for these calls is given here.

In the case of `COC(=O)c1c(-c2ccc(C(F)(F)F)cc2)c2ccc(OC)cc2n1C`, the EC50 with RS4-11 and with CCRF-CEM was more than 100 µM throughout.

On to `COC(=O)Cc1c(C(=O)OC)[nH]c2cc(OC)ccc12`, for which the EC50 in the experiment with RS4-11 and with CCRF-CEM was more than 100 µM in each case.

For the molecule `CCOC(=O)c1[nH]c2cc(OC)ccc2c1-c1ccc(C(F)(F)F)cc1`, the EC50 in the experiment with RS4-11 and with CCRF-CEM was more than 100 µM throughout.

Turning to `COC(=O)c1[nH]c2ccccc2c1-c1ccccc1`, the EC50 in the experiment on RS4-11 amounted to 95.2 µM; in the experiment with CCRF-CEM it was 35.8 µM.

With `COC(=O)c1[nH]c2cc(OC)ccc2c1-c1ccc(Br)cc1`, the EC50 with RS4-11 was determined as 0.2 µM; in the experiment on CCRF-CEM it was 0.33 µM.

With `COc1ccc2c(-c3ccc(C(F)(F)F)cc3)c(C(=O)N3CCOCC3)[nH]c2c1`, the EC50 with RS4-11 stood at 47.6 µM; in the experiment on CCRF-CEM, 29.7 µM.

Consider `COC(=O)c1[nH]c2cc(C(F)(F)F)ccc2c1-c1ccc(C(F)(F)F)cc1`, for which the EC50 in the experiment with RS4-11 and with CCRF-CEM was more than 100 µM in each case.

On to `COC(=O)c1c(-c2ccc(C(F)(F)F)cc2)c2ccc(OC)cc2n1Cc1ccccc1`, for which the EC50 in the experiment with RS4-11 and in the experiment on CCRF-CEM was more than 100 µM throughout.

For the molecule `COC(=O)c1[nH]c2ccc(OC)cc2c1-c1ccc(C(F)(F)F)cc1`, the EC50 with RS4-11 and in the experiment on CCRF-CEM was more than 100 µM each time.

With `COC(=O)c1[nH]c2ccccc2c1-c1ccc(OC)cc1`, the EC50 with RS4-11 and with CCRF-CEM was more than 100 µM each time.

Consider `COC(=O)c1[nH]c2ccccc2c1-c1ccc(F)cc1`, for which the EC50 in the experiment on RS4-11 and in the experiment with CCRF-CEM was more than 100 µM throughout.

For the molecule `CCc1c(C(=O)OC)[nH]c2cc(OC)ccc12`, the EC50 with RS4-11 and in the experiment on CCRF-CEM was more than 100 µM in each case.

Consider `CC1=C(/C=C/C(C)=C/C=C/C(C)=C/C(=O)O)C(C)(C)CCC1`, for which the outcome with HL-60 [1] was Active.

Turning to `COC(=O)c1[nH]c2cc(OC)ccc2c1C1CCCCC1`, the EC50 was more than 100 µM with RS4-11 and 80.2 µM in the experiment with CCRF-CEM.

`COC(=O)c1[nH]c2cc(C(F)(F)F)ccc2c1-c1ccccc1`: the EC50 in the experiment on RS4-11 and in the experiment on CCRF-CEM was more than 100 µM throughout.

As for `COC(=O)c1[nH]c2cc(OC)ccc2c1C(C)C`, the concentration giving a half-maximal response (EC50) in the experiment with RS4-11 is 81.5 µM; with CCRF-CEM, more than 100 µM.

On to `COC(=O)c1[nH]c2cc(OC)ccc2c1-c1ccccc1OC`, for which the EC50 was 10.5 µM in the experiment with RS4-11 and 1.9 µM in the experiment with CCRF-CEM.

As to `COC(=O)c1c(-c2ccc(C(F)(F)F)cc2)c2ccc(OC)cc2n1O`, the EC50 in the experiment with RS4-11 came to 0.3 µM; in the experiment with CCRF-CEM it was 0.39 µM.

On to `COC(=O)c1[nH]c2cc(OC)ccc2c1C`, for which the EC50 with RS4-11 and in the experiment on CCRF-CEM was more than 100 µM throughout.

With `COC(=O)c1[nH]c2cc(OC)ccc2c1CC(C)C`, the EC50 came to 37.8 µM with RS4-11 and 16.6 µM in the experiment with CCRF-CEM.

Consider `COC(=O)c1[nH]c2ccccc2c1-c1ccc(C(F)(F)F)cc1`, for which the EC50 with RS4-11 and with CCRF-CEM was more than 100 µM in each case.

On to `COc1ccc2c(-c3ccc(C(F)(F)F)cc3)c(C(=O)N[C@@H](Cc3ccccc3)C(=O)O)[nH]c2c1`, for which the figures for the EC50 in the experiment with RS4-11 and in the experiment on CCRF-CEM were 43.1 µM and 52 µM, respectively.

For `COC(=O)c1[nH]c2cc(OC)ccc2c1-c1ccc(F)cc1`, the EC50 was 85.6 µM in the experiment on RS4-11 and 10 µM with CCRF-CEM.

Regarding `COC(=O)c1[nH]c2cc(O)ccc2c1-c1ccc(C(F)(F)F)cc1`, the EC50 in the experiment on RS4-11 was found to be 10.3 µM; in the experiment on CCRF-CEM, 9.9 µM.

Consider `COc1ccc2c(-c3ccc(C(F)(F)F)cc3)c(C(=O)O)[nH]c2c1`, for which the EC50 came to 24.4 µM in the experiment on RS4-11 and 19.8 µM in the experiment on CCRF-CEM.

With `COC(=O)c1[nH]c2cc(C(F)(F)F)ccc2c1-c1ccc(OC)cc1`, the EC50 in the experiment on RS4-11 and with CCRF-CEM was more than 100 µM in each case.

As for `COC(=O)c1[nH]c2cc(OC)ccc2c1Cc1ccccc1`, the values for the EC50 in the experiment on RS4-11 and with CCRF-CEM were 61.6 µM and 8.7 µM, respectively.

As for `COc1ccc2c(-c3ccc(C(F)(F)F)cc3)c(C(=O)OC(C)(C)C)[nH]c2c1`, the EC50 in the experiment with RS4-11 and in the experiment on CCRF-CEM was more than 100 µM in each case.

On to `COC(=O)c1[nH]c2cc(OC)ccc2c1C(=O)OC`, for which the EC50 in the experiment on RS4-11 and with CCRF-CEM was more than 100 µM in each case.

Consider `C=C1/C(=C\C=C2/CCC[C@]3(C)[C@@H]([C@H](C)CCCC(C)(C)O)CC[C@@H]23)C[C@@H](O)C[C@@H]1O`, for which the result with HL-60 [2] was Active.

Regarding `COC(=O)c1[nH]c2cc(OC)ccc2c1-c1ccc(Cl)c(Cl)c1`, the EC50 came to 3.8 µM in the experiment with RS4-11 and 0.58 µM with CCRF-CEM.
